Measurements: PubChem BioAssay AID1885 (Broad Institute, 2009)
The campaign covered roughly 300,000 compounds. About 4,400 (1.5%) were called active. Shown is part of a subset that was picked to be rich in actives. Unmarked numbers belong to inactive results.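 The calls were made as follows: active = mean inhibition across valid replicates above about 55% (limit read from the data); inconclusive = mean below that limit but half or more replicates reach it; inactive = mean below it, under half of replicates reach it.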

assay: Trypanosoma cruzi replication blockers in host cells – luminescence, NIH3T3 host cells, primary screen (AID 1885);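 also: signal also drops with host cell toxicity which is not excluded here; 0% = plate median of DMSO wells and 100% = zero luminescence signal; higher percent means less beta-gal luminescence so fewer parasites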; conditions: T. cruzi beta-gal in NIH3T3, luminescence, 90 h; active compounds read high; concentration not given here
Outline: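 Test system: β-gal T. cruzi (Tulahuen C4) inside NIH/3T3 cells / Quantity: 5,000 cells/well / Measured by: luminescence from GalScreen with 0.05% NP40, read after 60 min / Medium: DMEM plus 2% FBS / Measure: parasite load inhibition, % / Reagent: Tulahuen C4 trypomastigotes, 5000/well / Schedule: co-culture of at least 90 h after 3 h attachment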

| Compound | inhibition |
| --- | --- |
| Cc1cc(C)c(C)c(S(=O)(=O)N2CCN(C(=O)c3ccc4c(=O)n5c(nc4c3)CCC5)CC2)c1C | -5.27% |
| CS(=O)(=O)N(CC(=O)N1CCc2ccccc2C1)c1ccc(Br)cc1 | 17.3% |
| COC(=O)c1ccccc1NC(=S)NC(=O)c1ccccc1F | -19.3% |
| COc1ccc(S(=O)(=O)N(CC(=O)N/N=C/c2ccccc2C(=O)O)c2ccccc2OC)cc1 | 20.6% |
| Cc1ccc(S(=O)(=O)CCC(=O)Nc2nnc(CC(C)C)s2)cc1 | -32% |
| Cc1cc(C(=O)CCl)c(C)n1CC1COc2ccccc2O1 (stereo not drawn) | 60.4% (active) |
| Brc1ccc(-c2csc(N/N=C/c3cccnc3)n2)cc1 | 69.8% (active) |
| O=C(CSc1n[nH]c(=O)n1-c1ccccc1)Nc1ccccc1C(F)(F)F | -3.4% |
| Cc1cccc(NC(=O)c2sc(-c3ccccc3)nc2-c2ccc([N+](=O)[O-])cc2)c1 | 55.5% (active) |
| COc1ccccc1CCNC(=O)C1CCN(C(=O)/C=C/c2ccccc2)CC1 | -2.7% |
| O=C(NC1CCN(Cc2ccccc2)CC1)c1cc(Br)c(Br)[nH]1 | 70.3% (active) |
| COc1ccc(C(=O)C2CCCN(Cc3ccc4nonc4c3)C2)c(C)c1 (stereo not drawn) | 20% |
| COCCNc1nc(-c2ccccc2)nc2c1oc1ccccc12 | 36.8% |
| CCN1CCN(c2ccc(S(=O)(=O)N3CCCCC3)cc2NC(=O)c2cccc(NC(C)=O)c2)CC1 | 0.05% |
| CCCOc1ccc(Cn2ccnc2)cc1[N+](=O)[O-] | 30.6% |
| CCOc1ccc(C(=O)CCC(=O)NC2=NCCS2)cc1 | 10.9% |
| Nn1c(SCc2ccccc2)nnc1C1CCCCC1 | 2.33% |
| O=C(CN1CCN(C/C=C/c2ccccc2)CC1)Nc1ccc(F)cc1F | 32.3% |
| CN1CCN(C(=O)c2ccccc2NC(=O)COc2ccccc2Cl)CC1 | -5.23% |
| O=C(COC(=O)c1c2c(nc3ccccc13)/C(=C\c1cccs1)CCC2)Nc1ccccc1Cl | 54.9% (active) |

| Compound | inhibition |
| --- | --- |
| Cc1ccc(S(=O)(=O)N2CCC(C(=O)NCCC3=CCCCC3)CC2)cc1C | 8.76% |
| COC(=O)C1=C[C@@H](C(=O)OC)[C@@H]2C3=C(C(=O)[C@]2(C)NC(=O)c2ccccc2)[C@H](C)n2c(=O)n(C)c(=O)n2[C@@H]3C1 | 11.2% |
| CCOC(=O)c1sc(=NC(=O)c2ccc(Br)cc2)n(C)c1C | -5.34% |
| CC(=O)c1ccc(S(=O)(=O)NCc2nnnn2-c2ccccc2)cc1 | -4.22% |
| COc1ccc(NS(=O)(=O)c2cc(NC(=O)C3CCCCC3)ccc2N2CCOCC2)cc1 | 8.84% |
| COc1cccc(NC(=S)NCc2ccccn2)c1 | 4.96% |
| COc1ccc(C(C)=O)cc1COc1ccc(Cl)c(C)c1 | 14.6% |
| CC(C)(C)SCCNC(=O)c1cccc([N+](=O)[O-])c1 | -5.13% |
| CNC(=O)C(=O)N/N=C/c1ccccn1 | -8.15% |
| COc1ccc(NC(=O)CCS(=O)(=O)c2cc3c(cc2Cl)NC(=O)CO3)cc1OC | 1.37% |
| O=C1CN(C(=O)c2cc(F)cc(F)c2)c2ccccc2N1 | -7.57% |
| O=C(Nc1ccc2ccccc2c1)Nc1ccc2snnc2c1 | 57.6% (active) |
| Cc1ccc(S(=O)(=O)c2c[nH]c3ccc(Cl)cc3c2=O)cc1 | 5.53% |
| NC(=O)c1c(NC(=O)c2ccccc2)sc2c1CCCC2 | 12.5% |
| OC(COCCC12CC3CC(CC(C3)C1)C2)CN1CCCCC1 (stereo not drawn) | 62% (active) |
| CC(C)Cc1nc(N2CCOCC2)c(C#N)c2c1CCC2 | 9.81% |
| COc1ccc(C2CC(c3ccc(C)cc3)Nc3nc(N)nn32)cc1 (stereo not drawn) | 61.3% (active) |
| COc1nc(N=C(N)N)nc2c(C)cccc12 | 44.2% |
| Cc1cc(C(=O)N/N=C/c2ccc(N3CCOCC3)cc2)c(C)o1 | 0.447% |
| CC1CCC2CCCCC2N1C(=O)c1cc([N+](=O)[O-])cc([N+](=O)[O-])c1 (stereo not drawn) | 56% (active) |

| Compound | inhibition |
| --- | --- |
| Cc1ccc(CN(Cc2cccnc2)C(=S)Nc2cccc(Cl)c2C)cc1 | 3% |
| COC(=O)C(C(=O)Nc1cccc(Cl)c1C)C1CCCC1 (stereo not drawn) | -20.2% |
| CC1CCCCN1S(=O)(=O)c1ccc(C(=O)Nc2nnc(-c3cccs3)o2)cc1 (stereo not drawn) | 43.1% |
| Cc1cccc(-n2ncc(Cl)c(Cl)c2=O)c1 | 65.8% (active) |
| CSc1nccc(NC(=O)c2ccc(C(C)(C)C)cc2)n1 | -6.33% |
| C1CC1Cc1noc(CN2CCN(CC3CC3)CC2)n1 | 1.1% |
| Cc1cc(C)c(-c2c(O)c3ccccc3n(C)c2=O)c(C)c1 | -3.11% |
| CN(C)CCN(C(=O)CN1C(=O)c2ccccc2C1=O)c1nc2cc3c(cc2s1)OCCO3 | 66.3% (active) |
| CSc1n[nH]c(=S)n1N | -10.3% |
| COc1cc2ccccc2cc1C(=O)Nc1nc(C)c(C(C)=O)s1 | -2.79% |
| Cc1ccc2nc(N(CCN(C)C)C(=O)C3=COCCO3)sc2c1 | 53% |
| CN(CC(=O)Nc1ccc(F)cc1)CC(=O)Nc1ccc(Cl)c(S(=O)(=O)N2CCOCC2)c1 | -1.87% |
| O=C(C1=C[C@H](C2CC2)C[C@H](OCc2ccc(CO)cc2)O1)N1CCN(Cc2ccccc2)CC1 | 59.7% (active) |
| COc1ccccc1CNC(=O)COn1nnc2ccc(S(=O)(=O)N3CCOCC3)cc21 | 3.8% |
| O=C(CCCCCn1c(=S)[nH]c2cc3c(cc2c1=O)OCO3)N1CCN(c2ccc(F)cc2)CC1 | 7.91% |
| Cc1cccc(NC(=O)Nc2nnc(-c3ccccc3)o2)c1 | -4.53% |
| CC(C)n1c(=O)[nH]c2cc(C(=O)Nc3ccccc3)ccc21 | -5.92% |
| COc1ccc(CCNC(=O)c2cc3sccc3n2C)cc1OC | -11.3% |
